# Results published in ChEMBL document CHEMBL1145749, “Inhibition of human immunodeficiency virus reverse transcriptase by synadenol triphosphate and its E-isomer” (J Med Chem, 2003).
# Calls of active or inactive are those of the source. The calls are words filed in the database; no cut-off is given here.
# Key:
# [1] = test system: Human immunodeficiency virus 1; assay: Antiviral selectivity against HIV-1 virus; Significant activity; type: functional, organism-based
# [2] = Ratio of inhibitory activity of compound to that of substrate activity of dATP against RT wt enzyme was determined
# In short: (§1)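 Recombinant HIV-1 RT (wild-type, M184V or M184I) was expressed in E. coli JM109 with 1 mM IPTG for 5 h, then purified on Q and SP columns to >90% purity. Assay used MS2 RNA/22A DNA primer in 50 mM Tris-HCl pH 7.8, 6 mM MgCl2, 150 mM KCl and 0.01% Triton X-100. Synthesis was distributive, with [3H]dATP as the only nucleotide, at 37 °C. Timed aliquots were spotted on DE81 and counted by scintillation. Ki came from the abscissa intercept of the Lineweaver–Burk replot. Ratio was Ki over dATP Km.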
# [3] = Ratio of inhibitory activity of compound to that of substrate activity of dATP against RT M184I enzyme was determined; in short: as §1
# [4] = Ratio of inhibitory activity of compound to that of substrate activity of dATP against RT M184V enzyme was determined; in short: as §1
# [5] = test system: Nc1ncnc2c1ncn2[C@H]1C[C@H](O)[C@@H](COP(=O)(O)OP(=O)(O)OP(=O)(O)O)O1; assay: Substrate Activity against HIV-1 reverse transcriptase (RT M184V)
# In short: (§2)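 Purified recombinant HIV-1 RT M184V or M184I was assayed on MS2 RNA/22A primer at 37 °C (pH 7.8 Tris, 6 mM MgCl2, 150 mM KCl, 0.01% Triton X-100) with [3H]dATP as the only nucleotide substrate. Aliquots were taken 4–5 times onto DE81 filters and counted by scintillation. Km was taken from the Lineweaver–Burk plot without inhibitor.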
# Human betaherpesvirus 5 [6] = assay: Antiviral selectivity against HCMV virus; exhibited wide range selectivity; type: functional, organism-based
# [7] = test system: Human immunodeficiency virus 1; assay: Antiviral selectivity against HIV-1 virus; exhibited wide range selectivity; type: functional, organism-based
# Human alphaherpesvirus 3 [8] = assay: Antiviral selectivity against varicella zoster virus; exhibited wide range selectivity; type: functional, organism-based
# Human gammaherpesvirus 4 [9] = assay: Antiviral selectivity against EB virus; exhibited wide range selectivity; type: functional, organism-based
# [10] = test system: Nc1ncnc2c1ncn2[C@H]1C[C@H](O)[C@@H](COP(=O)(O)OP(=O)(O)OP(=O)(O)O)O1; assay: Substrate Activity against HIV-1 reverse transcriptase (RT M184I); in short: as §2
# [11] = test system: Human immunodeficiency virus 1; assay: Antiviral selectivity against HIV-1 virus; Inactive; type: functional, organism-based
# Human betaherpesvirus 5 [12] = assay: Antiviral selectivity against HCMV virus; Inactive; type: functional, organism-based
# Human alphaherpesvirus 3 [13] = assay: Antiviral selectivity against varicella zoster virus; Inactive; type: functional, organism-based
# Human gammaherpesvirus 4 [14] = assay: Antiviral selectivity against […]; Inactive; type: functional, organism-based
molecule,measurement,setting,value
COC(=O)C(C)NP(=O)(OCC1C/C1=C\n1cnc2c(N)ncnc21)Oc1ccccc1 (stereo not given),Anti-HIV activity,[1],Significant activity
Nc1ncnc2c1ncn2/C=C1/CC1COP(=O)(O)OP(=O)(O)OP(=O)(O)O (stereo not given),Ki/Km,[2],0.8
same,Ki/Km,[3],6.3
same,Ki/Km,[4],4.5
Nc1ncnc2c1ncn2[C@H]1CC[C@@H](COP(=O)(O)OP(=O)(O)OP(=O)(O)O)O1,Ki/Km,[2],1.2
same,Ki/Km,[3],3.2
same,Ki/Km,[4],1.3
"Human immunodeficiency virus type 1 reverse transcriptase (Human immunodeficiency virus 1), Q72547 M184V",Km,[5],0.38 µM
Nc1ncnc2c1ncn2/C=C1/CC1CO (stereo not given),Antiviral selectivity,Human betaherpesvirus 5 [6],exhibited wide range selectivity
same,Antiviral selectivity,[7],exhibited wide range selectivity
same,Antiviral selectivity,Human alphaherpesvirus 3 [8],exhibited wide range selectivity
same,Antiviral selectivity,Human gammaherpesvirus 4 [9],exhibited wide range selectivity
"Human immunodeficiency virus type 1 reverse transcriptase (Human immunodeficiency virus 1), Q72547 M184I",Km,[10],0.38 µM
Nc1ncnc2c1ncn2/C=C1\CC1CO (stereo not given),IA,[11],inactive
same,IA,Human betaherpesvirus 5 [12],inactive
same,IA,Human alphaherpesvirus 3 [13],inactive
same,IA,Human gammaherpesvirus 4 [14],inactive
Nc1ncnc2c1ncn2/C=C1\CC1COP(=O)(O)OP(=O)(O)OP(=O)(O)O (stereo not given),Ki/Km,[2],25
same,Ki/Km,[3],187
same,Ki/Km,[4],137
